Test results published in ChEMBL document CHEMBL1127085, “Derivatives of 2-(dipropylamino)tetralin: effect of the C8-substituent on the interaction with 5-HT1A receptors” (J Med Chem, 1993).

Assays:
[1] = target: T1, 5-hydroxytryptamine receptor 1A (Rattus norvegicus, UniProt P19327); assay: Binding affinity of 5-hydroxytryptamine 1A receptor using [3H]-8-OH-DPAT as radioligand.
T1 sequence (P19327 whole entry): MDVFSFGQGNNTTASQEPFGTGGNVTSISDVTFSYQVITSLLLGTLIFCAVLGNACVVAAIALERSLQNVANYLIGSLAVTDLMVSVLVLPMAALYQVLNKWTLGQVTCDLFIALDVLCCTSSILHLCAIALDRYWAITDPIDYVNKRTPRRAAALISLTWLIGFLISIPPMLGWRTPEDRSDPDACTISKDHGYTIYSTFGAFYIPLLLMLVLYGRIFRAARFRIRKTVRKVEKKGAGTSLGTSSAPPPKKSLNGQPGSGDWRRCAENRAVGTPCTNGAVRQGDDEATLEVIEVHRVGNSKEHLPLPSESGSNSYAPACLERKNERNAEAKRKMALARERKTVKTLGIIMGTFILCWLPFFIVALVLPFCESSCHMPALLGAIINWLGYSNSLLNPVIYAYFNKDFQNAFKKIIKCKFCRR
Summary of the method: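 Membranes from cortex and hippocampus of male Sprague-Dawley rats, pooled from at least six rats, preincubated with 10 µM pargyline. Assay used 2 nM [3H]-8-OH-DPAT, test compound at 1-300 nM and 5 mg/mL tissue in 50 mM Tris-HCl with 4.0 mM CaCl2 and 5.7 mM ascorbate, pH 7.5. Incubated 10 min at 37 °C, filtered on GF/B, scintillation counted.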

[2] = tested on: Rattus norvegicus; assay: Induction of clear-cut 5-HT motor syndrome in normal rats at the dose of 30 micro mol/kg; assay type: functional
[3] = target: T2, 5-hydroxytryptamine receptor 1A (Rattus norvegicus) (UniProt P19327); assay: 5-HT (serotonin) turnover in rat hippocampus (p<0.01); assay type: functional, tissue-based
T2 sequence (whole entry): T1 sequence (P19327 whole entry)
Summary of the method: (§1)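 Rats dosed sc (screening dose typically 32 µmol/kg, in 0.9% NaCl, 2 mL/kg); decapitated 5-10 min after the 30-min rating, […]. Hippocampus dissected and frozen. 5-HIAA/5-HT ratio measured by HPLC with electrochemical detection (+0.85 V) after perchloric acid homogenisation. Reported as percent of saline control, mean ± SEM, n = 4-6 per group; ANOVA with Tukey test.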

[4] = species: Rattus norvegicus; assay: Dopamine (DA) turnover in rat corpus striatum (p<0.05); assay type: functional
Summary of the method: (§2)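 Rats given compound sc in 0.9% NaCl (screening dose typically 32 µmol/kg); decapitated about 30 min after dosing. Hippocampus and corpus striatum dissected and frozen. Perchloric acid homogenates analysed by HPLC with electrochemical detection. Turnover taken as 5-HIAA/5-HT or DOPAC/DA, expressed as percent of saline control. Means ± SEM; n = 5-7 controls, 4-6 treated. ANOVA with Tukey test.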

[5] = tested on: Rattus norvegicus; assay: Change in body temperature of rats upon administration after 30 minutes (p<0.01); assay type: functional
Summary of the method: (§3)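 Colonic temperature taken with an electrical thermometer probe 3.5 cm deep, before and 30 min after sc injection in saline. Change reported in °C as mean ± SEM; animal numbers as in the cage-leaving test. ANOVA with Tukey test.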

[6] = target: T2, 5-hydroxytryptamine receptor 1A (Rattus norvegicus); assay: Number of rats displaying the 5-HT syndrome or leaving the cage out of the number of rats tested; assay type: functional
[7] = target: T2, 5-hydroxytryptamine receptor 1A (Rattus norvegicus); assay: Induction of clear-cut 5-HT motor syndrome in reserpine (5 mg/Kg, sc) pretreated rats at the dose of 32 uM/Kg; assay type: functional, organism-based
[8] = tested on: Rattus norvegicus; assay: Induction of clear-cut 5-HT motor syndrome in normal rats at the dose of 1 uM/Kg; assay type: functional
[9] = tested on: Rattus norvegicus; assay: Induction of clear-cut 5-HT motor syndrome in reserpine (5 mg/Kg, sc) pretreated rats at the dose of 1 uM/Kg; assay type: functional
[10] = target: T2, 5-hydroxytryptamine receptor 1A (Rattus norvegicus); assay: 5-HT (serotonin) turnover in rat hippocampus; assay type: functional, tissue-based; summary of the method: as §2
[11] = target: T3, Dopamine receptor (Rattus norvegicus) (UniProt P25115+P19020+P30729+P18901+P61169); assay: Dopamine (DA) turnover in rat corpus striatum; assay type: functional, tissue-based; summary of the method: as §2
[12] = tested on: Rattus norvegicus; assay: Change in body temperature of rats upon administration after 30 minutes; assay type: functional; summary of the method: as §3
[13] = tested on: Rattus norvegicus; assay: Induction of clear-cut 5-HT motor syndrome in reserpine (5 mg/kg, sc) pretreated rats at the dose of 10 micro mol/kg; assay type: functional
[14] = target: T3, Dopamine receptor (Rattus norvegicus); assay: Effect of accumulation of DOPA in rat striatum at the dose of 32 umol/kg; assay type: functional, tissue-based
Summary of the method: (§4)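 Test compound given sc in 0.9% NaCl. NSD 1015 (287 µmol/kg sc) given 30 min later to inhibit aromatic L-amino acid decarboxylase; rats decapitated after a further 30 min. Hippocampus and striatum stored at -40 °C for up to 1 week. Perchloric acid homogenates with α-methyl-5-hydroxytryptophan internal standard; 5-HTP and DOPA measured by HPLC-EC. Percent of control, means ± SEM; ANOVA with Tukey test.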

[15] = target: T2, 5-hydroxytryptamine receptor 1A (Rattus norvegicus); assay: Effect of 5-HT accumulation in rat hippocampus at the dose of 32 umol/kg (p<0.01); assay type: functional, tissue-based; summary of the method: as §4
[16] = target: T2, 5-hydroxytryptamine receptor 1A (Rattus norvegicus); assay: Induction of clear-cut 5-HT motor syndrome in normal rats at the dose of 32 micro mol/kg; assay type: functional
[17] = target: T2, 5-hydroxytryptamine receptor 1A (Rattus norvegicus); assay: 5-HT (serotonin) turnover in rat hippocampus (p<0.05); assay type: functional, tissue-based; summary of the method: as §1
[18] = target: T2, 5-hydroxytryptamine receptor 1A (Rattus norvegicus); assay: Induction of clear-cut 5-HT motor syndrome in reserpine (5 mg/kg, sc) pretreated rats at the dose of 32 micro mol/kg; assay type: functional, organism-based
[19] = tested on: Rattus norvegicus; assay: Induction of clear-cut 5-HT motor syndrome in normal rats at the dose of 32 uM/Kg; assay type: functional
[20] = tested on: Rattus norvegicus; assay: Effect of accumulation of DOPA in rat striatum at the dose of 0.32 umol/kg (p<0.01); assay type: functional; summary of the method: as §4
[21] = tested on: Rattus norvegicus; assay: Effect of DOPA accumulation in rat striatum at the dose of 0.32 umol/kg (p<0.01); assay type: functional; summary of the method: as §4
[22] = tested on: Rattus norvegicus; assay: Induction of clear-cut 5-HT motor syndrome in normal rats at the dose of 10 micro mol/kg; assay type: functional

CCCN(CCC)C1CCc2cccc(C(=O)c3ccccc3)c2C1 (racemic)
Ki [1]: 2.8 nM

CCCN(CCC)[C@@H]1CCc2cccc(OC)c2C1
Behavioral effect [2]: 4 | Turnover [3]: 66 | Turnover [4]: 70 | Temperature [5]: -1.5 | No. of rats [6]: 0

CCCN(CCC)C1CCc2cccc(C(N)=O)c2C1 (racemic)
Ki [1]: 6 nM | Behavioral effect [7]: 4

CCCN(CCC)[C@@H]1CCc2cccc(C(C)=O)c2C1
Behavioral effect [8]: 4 | Behavioral effect [9]: 4 | Turnover [10]: 68 | Turnover [11]: 106 | Temperature [12]: -2.8 | No. of rats [6]: 0

C#Cc1cccc2c1CC(N(CCC)CCC)CC2 (racemic)
Ki [1]: 4 nM | Behavioral effect [13]: 1

CCCN(CCC)[C@H]1CCc2cccc(CO)c2C1
Ki [1]: 130 nM | Accumulation [14]: 101 | Accumulation [15]: 58 | Behavioral effect [16]: 4 | Turnover [17]: 75 | Turnover [11]: 121 | Temperature [12]: -2.2 | No. of rats [6]: 0 | Behavioral effect [18]: 0

CCCN(CCC)[C@H]1CCc2cccc(OC)c2C1
Behavioral effect [16]: 4 | Turnover [17]: 80 | Turnover [11]: 79 | Temperature [12]: -1.5 | No. of rats [6]: 0

CCCN(CCC)[C@H]1CCc2cccc(C)c2C1
Accumulation [14]: 119 | Accumulation [15]: 64 | Behavioral effect [16]: 4 | Turnover [10]: 79 | Turnover [11]: 80 | Temperature [5]: -2.3 | No. of rats [6]: 0 | Behavioral effect [18]: 0

C#Cc1cccc2c1C[C@@H](N(CCC)CCC)CC2
Ki [1]: 16 nM | Accumulation [14]: 95 | Accumulation [15]: 31 | Behavioral effect [16]: 4 | Turnover [3]: 66 | Turnover [11]: 82 | Temperature [5]: -2.8 | No. of rats [6]: 0 | Behavioral effect [18]: 4

CCCN(CCC)[C@@H]1CCc2cccc(C(=O)c3ccccc3)c2C1
Ki [1]: 4.6 nM | Accumulation [14]: 69 | Accumulation [15]: 56 | Behavioral effect [19]: 4 | Behavioral effect [7]: 4 | Turnover [10]: 74 | Turnover [11]: 122 | Temperature [12]: -3.3 | No. of rats [6]: 0

CCCN(CCC)[C@H]1CCc2cccc(C#N)c2C1
Ki [1]: 37 nM | Behavioral effect [7]: 4

CCCN(CCC)[C@H]1CCc2cccc(O)c2C1
Accumulation [20]: 94 | Accumulation [21]: 94 | Behavioral effect [13]: 5 | Behavioral effect [22]: 4 | Turnover [17]: 72 | Turnover [11]: 106 | Temperature [5]: -2 | No. of rats [6]: 0

CCCN(CCC)C1CCc2cccc(C#N)c2C1 (racemic)
Ki [1]: 26 nM | Behavioral effect [7]: 3

CCCN(CCC)C1CCc2cccc(OS(=O)(=O)C(F)(F)F)c2C1 (racemic)
Behavioral effect [18]: 0

CCCN(CCC)C1CCc2cccc(-c3ccccc3)c2C1 (racemic)
Ki [1]: 12 nM | Behavioral effect [18]: 0
